Measured values: ChEMBL document CHEMBL4196145, “Antitumor Activity of Diterpenoids from Jatropha gossypiifolia: Cell Cycle Arrest and Apoptosis-Inducing Activity in RKO Colon Cancer Cells” (J Nat Prod, 2018)
Active and inactive are the calls of the source. The calls are words filed in the database; no cut-off is given here.

Experiments:
[1] = tested on: RKO; assay: Growth inhibition of human RKO cells after 48 hrs by CCK-8 assay; type: functional, cell-based
Method in brief: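 CCK-8 (WST-8) was then added for 1 h at 37 °C and optical density read at 450 nm. Survival was expressed relative to untreated control wells and IC50 calculated. Three independent experiments.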

[2] = tested on: LoVo; assay: Growth inhibition of human LoVo cells after 48 hrs by CCK-8 assay; type: functional, cell-based
[3] = tested on: RKO; assay: Induction of apoptosis in human RKO cells at 5.2 uM after 24 hrs by DAPI staining based fluorescence microscopy; type: functional, cell-based
[4] = tested on: RKO; assay: Induction of apoptosis in human RKO cells assessed as nuclear condensation at 2.6 to 5.2 uM after 24 hrs by DAPI staining based fluorescence microscopy; type: functional, cell-based
[5] = tested on: RKO; assay: Induction of apoptosis in human RKO cells assessed as nuclear fragmentation at 2.6 to 5.2 uM after 24 hrs by DAPI staining based fluorescence microscopy; type: functional, cell-based
[6] = tested on: RKO; assay: Antimigratory activity against human RKO cells at 2.6 to 5.2 uM after 48 hrs by wound healing based inverted microscopy; type: functional, cell-based
Method in brief: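 Scratch-wound assay. RKO monolayers above 90% confluence were scratched with a sterile pipette tip and debris rinsed off with PBS. Cells were then kept in MEM with 2% FBS at 37 °C with compound, DMSO vehicle or 5-FU. Wounds were photographed by inverted microscopy at 0 and 48 h, and scratch area was compared with the original wound.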

[7] = tested on: RKO; assay: Cell cycle arrest in human RKO cells assessed as accumulation at G1 phase at 2.6 uM after 24 hrs by propidium iodide staining based flow cytometry (reference value: 51.13%); type: functional
[8] = tested on: RKO; assay: Cell cycle arrest in human RKO cells assessed as accumulation at G2/M phase at 2.6 uM after 24 hrs by propidium iodide staining based flow cytometry (reference value: 10.97%); type: functional
[9] = tested on: RKO; assay: Cell cycle arrest in human RKO cells assessed as accumulation at S phase at 2.6 uM after 24 hrs by propidium iodide staining based flow cytometry (reference value: 37.89%); type: functional
[10] = tested on: RKO; assay: Cell cycle arrest in human RKO cells assessed as accumulation at G1 phase at 5.2 uM after 24 hrs by propidium iodide staining based flow cytometry (reference value: 51.13%); type: functional
[11] = tested on: RKO; assay: Cell cycle arrest in human RKO cells assessed as accumulation at G2/M phase at 5.2 uM after 24 hrs by propidium iodide staining based flow cytometry (reference value: 10.97%); type: functional
[12] = tested on: RKO; assay: Cell cycle arrest in human RKO cells assessed as accumulation at S phase at 5.2 uM after 24 hrs by propidium iodide staining based flow cytometry (reference value: 37.89%); type: functional
[13] = tested on: RKO; assay: Induction of apoptosis in human RKO cells assessed as viable cells at 2.6 uM after 24 hrs by annexin V-FITC/propidium iodide staining based flow cytometry (reference value: 94.1%); type: functional; details: read-out: Activity
Method in brief: (§1)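 Annexin V-FITC/PI kit assay. RKO cells were treated for 24 h at 37 °C with compound, DMSO or 5-FU, collected and washed twice with PBS. They were resuspended in binding buffer and stained with annexin V-FITC and PI for 20 min at 37 °C in the dark. Flow cytometry was run immediately, with viable, early/late apoptotic and necrotic fractions read.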

[14] = tested on: RKO; assay: Induction of apoptosis in human RKO cells assessed as early apoptotic cells at 2.6 uM after 24 hrs by annexin V-FITC/propidium iodide staining based flow cytometry (reference value: 1.98%); type: functional; method in brief: as §1
[15] = tested on: RKO; assay: Induction of apoptosis in human RKO cells assessed as late apoptotic cells at 2.6 uM after 24 hrs by annexin V-FITC/propidium iodide staining based flow cytometry (reference value: 3.91%); type: functional; method in brief: as §1
[16] = tested on: RKO; assay: Induction of apoptosis in human RKO cells assessed as necrotic cells at 2.6 uM after 24 hrs by annexin V-FITC/propidium iodide staining based flow cytometry (reference value: 0.035%); type: functional; method in brief: as §1
[17] = tested on: RKO; assay: Induction of apoptosis in human RKO cells assessed as viable cells at 5.2 uM after 24 hrs by annexin V-FITC/propidium iodide staining based flow cytometry (reference value: 94.1%); type: functional; details: read-out: Activity; method in brief: as §1
[18] = tested on: RKO; assay: Induction of apoptosis in human RKO cells assessed as early apoptotic cells at 5.2 uM after 24 hrs by annexin V-FITC/propidium iodide staining based flow cytometry (reference value: 1.98%); type: functional; method in brief: as §1
[19] = tested on: RKO; assay: Induction of apoptosis in human RKO cells assessed as late apoptotic cells at 5.2 uM after 24 hrs by annexin V-FITC/propidium iodide staining based flow cytometry (reference value: 3.91%); type: functional; method in brief: as §1
[20] = tested on: RKO; assay: Induction of apoptosis in human RKO cells assessed as necrotic cells at 5.2 uM after 24 hrs by annexin V-FITC/propidium iodide staining based flow cytometry (reference value: 0.035%); type: functional; method in brief: as §1
[21] = tested on: RKO; assay: Induction of apoptosis in human RKO cells after 24 hrs by annexin V-FITC/propidium iodide staining based flow cytometry; type: functional, cell-based; method in brief: as §1
[22] = tested on: RKO; assay: Cell cycle arrest in human RKO cells assessed as accumulation at G1 phase at 10.2 uM after 24 hrs by propidium iodide staining based flow cytometry (reference value: 51.13%); type: functional
[23] = tested on: RKO; assay: Cell cycle arrest in human RKO cells assessed as accumulation at G2/M phase at 10.2 uM after 24 hrs by propidium iodide staining based flow cytometry (reference value: 10.97%); type: functional
[24] = tested on: RKO; assay: Cell cycle arrest in human RKO cells assessed as accumulation at S phase at 10.2 uM after 24 hrs by propidium iodide staining based flow cytometry (reference value: 37.89%); type: functional
[25] = tested on: RKO; assay: Cell cycle arrest in human RKO cells assessed as accumulation at G1 phase at 20.4 uM after 24 hrs by propidium iodide staining based flow cytometry (reference value: 51.13%); type: functional
[26] = tested on: RKO; assay: Cell cycle arrest in human RKO cells assessed as accumulation at G2/M phase at 20.4 uM after 24 hrs by propidium iodide staining based flow cytometry (reference value: 10.97%); type: functional
[27] = tested on: RKO; assay: Cell cycle arrest in human RKO cells assessed as accumulation at S phase at 20.4 uM after 24 hrs by propidium iodide staining based flow cytometry (reference value: 37.89%); type: functional
[28] = tested on: RKO; assay: Induction of apoptosis in human RKO cells assessed as viable cells at 10.2 uM after 24 hrs by annexin V-FITC/propidium iodide staining based flow cytometry (reference value: 94.1%); type: functional; details: read-out: Activity
[29] = tested on: RKO; assay: Induction of apoptosis in human RKO cells assessed as early apoptotic cells at 10.2 uM after 24 hrs by annexin V-FITC/propidium iodide staining based flow cytometry (reference value: 1.98%); type: functional
[30] = tested on: RKO; assay: Induction of apoptosis in human RKO cells assessed as late apoptotic cells at 10.2 uM after 24 hrs by annexin V-FITC/propidium iodide staining based flow cytometry (reference value: 3.91%); type: functional
[31] = tested on: RKO; assay: Induction of apoptosis in human RKO cells assessed as necrotic cells at 10.2 uM after 24 hrs by annexin V-FITC/propidium iodide staining based flow cytometry (reference value: 0.035%); type: functional
[32] = tested on: RKO; assay: Induction of apoptosis in human RKO cells assessed as viable cells at 20.4 uM after 24 hrs by annexin V-FITC/propidium iodide staining based flow cytometry (reference value: 94.1%); type: functional; details: read-out: Activity
[33] = tested on: RKO; assay: Induction of apoptosis in human RKO cells assessed as early apoptotic cells at 20.4 uM after 24 hrs by annexin V-FITC/propidium iodide staining based flow cytometry (reference value: 1.98%); type: functional
[34] = tested on: RKO; assay: Induction of apoptosis in human RKO cells assessed as late apoptotic cells at 20.4 uM after 24 hrs by annexin V-FITC/propidium iodide staining based flow cytometry (reference value: 3.91%); type: functional
[35] = tested on: RKO; assay: Induction of apoptosis in human RKO cells assessed as necrotic cells at 20.4 uM after 24 hrs by annexin V-FITC/propidium iodide staining based flow cytometry (reference value: 0.035%); type: functional

SMILES: CC(=O)O[C@H]1/C2=C/[C@@H](C)C(=O)C[C@H]3[C@@H](/C=C(\C)C(=O)[C@H]2C[C@H]1C)C3(C)C
- growth inhibition (GI) [1]: inactive
- growth inhibition (GI) [2]: inactive

SMILES: C/C1=C/C2=C(C[C@H](C)C2)C(=O)[C@@]2(C)C(=O)CC(C)(C)[C@@H]2CC1=O
- growth inhibition (GI) [1]: inactive
- growth inhibition (GI) [2]: inactive

SMILES: C/C1=C/C2=C(C[C@@H](C)C2)C(=O)[C@@]2(C)C(=O)CC(C)(C)[C@@H]2CC1=O
- growth inhibition (GI) [1]: inactive
- growth inhibition (GI) [2]: inactive

SMILES: C=C(C)[C@@H]1/C=C/[C@@H](C)C(=O)[C@H]2C[C@@H](C)[C@@H](O)/C2=C/[C@@H](C)C(=O)C1
- growth inhibition (GI) [1]: inactive
- growth inhibition (GI) [2]: inactive

SMILES: CC(=O)O[C@H]1/C2=C/[C@@H](C)C(=O)C[C@H]3[C@@H](/C=C(\C)C(=O)[C@@]2(O)C[C@H]1C)C3(C)C
- growth inhibition (GI) [1]: inactive
- growth inhibition (GI) [2]: inactive

SMILES: C=C(C)[C@@H]1/C=C/[C@@H](C)C(=O)[C@H]2C[C@@H](C)[C@@H](OC(C)=O)/C2=C/[C@](C)(O)C(=O)C1
- growth inhibition (GI) [1]: inactive
- growth inhibition (GI) [2]: inactive

SMILES: CC1=C2CC(C)(C)/C=C/C(=O)/C(C)=C\C3=C[C@H](C)C[C@]3(O2)C1=O [JATROPHONE]
- IC50 [1]: 8 µM
- IC50 [2]: 18.6 µM

SMILES: C=C1CC[C@H]2[C@@H](c3c(C)c(O)c4c(c31)C(=O)[C@H](C)C4)C2(C)C
- growth inhibition (GI) [1]: inactive
- growth inhibition (GI) [2]: inactive

SMILES: CC(=O)O[C@H]1/C2=C/[C@@H](C)C(=O)C[C@H]3[C@@H](C[C@@H](C)C(=O)[C@H]2C[C@H]1C)C3(C)C
- growth inhibition (GI) [1]: inactive
- growth inhibition (GI) [2]: inactive

SMILES: C=C(C)[C@@H]1/C=C/[C@@H](C)C(=O)[C@H]2C[C@@H](C)[C@@H](OC(C)=O)[C@H]2/C=C(/C)C(=O)C1
- growth inhibition (GI) [1]: inactive
- growth inhibition (GI) [2]: inactive

SMILES: C=C1CC[C@@H](C(=C)C)[C@@H]2C=C(C)C(=O)C3=C(C(=O)[C@@H](C)[C@H]3O)[C@@H]12
- IC50 [1]: 2.6 µM
- IC50 [2]: 14.5 µM
- Activity [3]: Active
- Activity [4]: Active
- Activity [5]: Active
- Activity [6]: Active
- Activity [7]: 44.03%
- Activity [8]: 18.3%
- Activity [9]: 37.68%
- Activity [10]: 36.06%
- Activity [11]: 25.76%
- Activity [12]: 38.18%
- viability at 2.6 µM [13]: 59.9%
- Activity [14]: 12.1%
- Activity [15]: 27.6%
- Activity [16]: 0.404%
- viability at 5.2 µM [17]: 9.5%
- Activity [18]: 21.5%
- Activity [19]: 68.2%
- Activity [20]: 0.811%
- Activity [21]: Dose-dependent effect

SMILES: C=C1CC[C@H]2[C@@H](c3c(C)c(O)c4c(c31)C(=O)[C@@H](C)C4)C2(C)C
- growth inhibition (GI) [1]: inactive
- growth inhibition (GI) [2]: inactive

SMILES: O=c1[nH]cc(F)c(=O)[nH]1 [FLUOROURACIL]
- IC50 [1]: 10.2 µM
- IC50 [2]: 11.5 µM
- Activity [22]: 62.56%
- Activity [23]: 21.47%
- Activity [24]: 15.97%
- Activity [25]: 66.4%
- Activity [26]: 21.48%
- Activity [27]: 12.12%
- viability at 10.2 µM [28]: 69.2%
- Activity [29]: 9.75%
- Activity [30]: 20.8%
- Activity [31]: 0.289%
- viability at 20.4 µM [32]: 51.7%
- Activity [33]: 11.6%
- Activity [34]: 36.7%
- Activity [35]: 0.065%

SMILES: C/C1=C/[C@]23O[C@H]2[C@H](C)CC3C(=O)[C@]2(C)C(=O)CC(C)(C)[C@H]2CC1=O (stereo not given in full)
- growth inhibition (GI) [1]: inactive
- growth inhibition (GI) [2]: inactive

SMILES: CC(=O)O[C@H]1C2=C[C@@H](C)C(=O)[C@H]3[C@H]4[C@@H](C[C@@H](C)[C@]3(O)[C@H]2C[C@H]1C)C4(C)C
- growth inhibition (GI) [1]: inactive
- growth inhibition (GI) [2]: inactive

SMILES: C=C(C)[C@@H]1/C=C/[C@@H](C)C(=O)[C@H]2C[C@@H](C)[C@@H](OC(C)=O)/C2=C/[C@@H](C)C(=O)C1
- growth inhibition (GI) [1]: inactive
- growth inhibition (GI) [2]: inactive
